UPR XBP1 act: activators of adaptive arm of unfolded protein response (XBP1); CHO-XBP1 luciferase reporter, IRE1-XBP1 UPR activation, luminescence; percent of tunicamycin response, DMSO as zero; activation, % at 20 µM; hit rate 0.33% among 330,000; AID 463104;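 active = versus positive control, 20 µM dose yields 30% or more activation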
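Material: CHO cell line with stable XBP1 luciferase reporter; buffer or medium: F12 medium containing 10% fetal bovine serum; compound: single point, 20 µM final compound, 1% DMSO; incubation: 6 h treatment, 37 °C; measured by: glow luminescence from Steady-Glo reagent; evaluation: activation, % of tunicamycin; control set: tunicamycin high, DMSO low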
NR3A LBD binder: modulators (binders) of human NR3A ligand-binding domain | NR3A LBD differential scanning fluorimetry, Tm shift; 0% = protein alone, 100% = glycine-bound protein | Tm shift relative to glycine control, % at 25 µM | hit rate 2.5% among 340,000 | AID 1259313;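 active = melting temperature shift of at least 10% of the positive control shift, at one fixed dose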
CHOP inhibitor: blocks CHOP induction under ER stress; CHO-K1 CHOP-promoter luciferase, tunicamycin-induced, 15-18 h; inhibition, % at 10 µM; hit rate 3.8% among 220,000; AID 2732;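 active = compounds that reduced the stress-induced luciferase reporter signal by more than about 70% of percent inhibition, limit read from the data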
aDG glyco act: alpha-DG glycosylation activation. Pro5-aDG cells, alpha-DG glycosylation AlphaScreen (IIH6); 0% Pro5, 100% B10-LARGE cell signal. AID 624168. hit rate 0.22% among 360,000. activation, % at 10 µM;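 active = activation of at least 8% versus controls, or a plate z-score of at least 8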;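 note: Pro5 are CHO cells carrying HIG-tagged alpha-DG that lacks glycosylation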
MPTP block: inhibitors of mitochondrial permeability transition pore; isolated mouse mitochondria, Ca2+ swelling absorbance, 30 min; inhibition, % at 10 µM; hit rate 1.4% among 360,000; AID 602449;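 active = inhibition of 50% or more, scaled per plate between neutral and stimulator controls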
CHOP UPR activ: activators of apoptotic arm of unfolded protein response (CHOP) | AID 449763 | hit rate 0.34% among 330,000 | activation, % at 10 µM | CHO-CHOP luciferase reporter, UPR activation, luminescence; percent of tunicamycin response over DMSO baseline;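 active = at 10 µM dose, activation of 40% or more, normalized to positive control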
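Dosing – one dose, 10 µM in 0.5% DMSO · System – CHO-CHOP cells, stable luciferase reporter of PERK-eIF2a-CHOP signalling · Input – 500 cells/well · Control set – tunicamycin 10 µg/mL final as positive, DMSO-only wells as negative · Timing – 6 h compound treatment, 37 °C · Measure – % activation vs tunicamycin · Technique – luminescence read with Steady-Glo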
Numbers stand for hits; – = inactive; · = not tested or not shown. An excerpt weighted towards active compounds, which were near 5.6% of everything screened.

SMILES | UPR XBP1 act | NR3A LBD binder | CHOP inhibitor | aDG glyco act | MPTP block | CHOP UPR activ
CCOC(=O)Cc1csc(NC(=O)c2ccc(C)c(S(=O)(=O)N3CCOCC3)c2)n1 | – | – | · | – | – | –
COc1cccc(Nc2nc3ccccc3n3nnnc23)c1 | – | – | 88.5 | – | – | –
O=C(O)c1cccc(NS(=O)(=O)c2cc(S(=O)(=O)c3ccc(Cl)cc3)ccc2Cl)c1 | – | 16 | · | – | – | –
COc1ccc(C(=O)Nc2nnc(SCC(=O)Nc3ccc(NC(C)=O)cc3)s2)c(OC)c1 | – | 20 | · | – | – | –
N#CC(c1ccc(Cl)cc1)c1ncc(C(F)(F)F)cc1Cl (stereo not given) | – | 14 | – | – | – | –
Cc1cc(C)nc(NC(=NCCc2c[nH]c3ccccc23)NC(=O)Nc2ccccc2)n1 | – | 10.2 | – | – | – | –
CN(C(=O)CSc1nnc(-c2ccco2)n1C)C1CCCCC1 | – | – | · | – | – | –
O=C(CSc1nnc(NC(=O)C2CC2)s1)Nc1ccc(F)cc1 | – | 14 | – | – | – | –
CCOc1ccc(OCC)c(NS(=O)(=O)c2cccc3nsnc23)c1 | – | – | 83 | – | – | –
COC(=O)c1sccc1NC(=O)c1ccc(Br)o1 | – | – | 88 | – | – | –
CCCC1CCc2c(c3ccccc3[nH]c2=O)O1 (stereo not given) | – | – | 76 | – | – | –
O=C(COc1ccc2ccccc2c1)Nc1nnc(-c2ccco2)s1 | – | – | 72.0 | · | · | –
O=C(/C=C/c1cccc(Cl)c1)Nn1c(-c2cccs2)nc2ccccc2c1=O | – | 17 | – | – | – | –
CC(=O)Nc1ccc(NS(=O)(=O)c2ccc(Cl)s2)cc1 | – | – | – | – | – | –
O=S(=O)(NN=C1CCCCCCC1)c1ccccc1 | · | · | · | – | – | ·
Nc1nc(COC(=O)c2ccco2)nc(Nc2ccccc2)n1 | · | · | · | – | – | ·
CCOc1cc(/C=N/NC(=O)Cn2nc([N+](=O)[O-])cc2C)cc(Br)c1OCc1ccccc1F | – | – | 78 | – | – | –
O=C(N/N=C/c1ccc(-c2cccc([N+](=O)[O-])c2)o1)c1ccc([N+](=O)[O-])cc1 | – | – | – | – | – | –
O=C(Cn1cc(C(F)(F)F)cc(Cl)c1=O)NCCc1ccc(Cl)cc1Cl | – | – | 74 | – | – | –
O=C(N[C@@H]1CCC(=O)N(CC[C@H](Oc2ccccc2)c2ccccc2)CC1)OCc1ccccc1 | – | – | · | – | – | –
Clc1ccc(N2CCN(c3ccnc(Cl)n3)CC2)cc1 | – | 14 | · | – | – | –
CC1(c2nnc(-c3cccc(Cl)c3)o2)CC(c2cccc(Cl)c2)=NO1 (stereo not given) | – | – | · | – | – | –
Clc1ccc(CSc2cc3c(nn2)-c2ccccc2CC3)cc1 | – | – | 77 | – | – | –
OCCCNc1c2ccccc2nc2ccccc12 | – | · | · | – | – | –
CC(=O)c1ccccc1OCCOc1ccccc1C(C)=O | – | – | · | – | – | –
SMILES | UPR XBP1 act | NR3A LBD binder | CHOP inhibitor | aDG glyco act | MPTP block | CHOP UPR activ
Cc1cc(C)n(-c2nc(Nc3ccccc3)nc(-n3nc(C)cc3C)n2)n1 | – | – | – | – | – | –
COc1ccc(NS(=O)(=O)c2ccc(N3CCOCC3)c(NC(=O)c3ccccc3Cl)c2)cc1 | – | – | – | – | – | –
CC(NC(=O)c1ccccc1Cl)c1nnc(SCC(=O)Nc2ccc(C(=O)O)cc2)n1C (stereo not given) | – | 15.8 | – | – | – | –
Cc1cc(C)c(S(=O)(=O)/N=C2/C=C(Sc3ncn[nH]3)C(=O)c3ccccc32)cc1C | · | – | 108.7 | – | – | ·
Cc1ccc(NC(=S)Nc2ccc3cn[nH]c3c2)cc1 | – | 19.2 | – | – | – | –
Cc1ccc(NC(=S)NCCc2c[nH]c3ccccc23)c(C)c1 | – | 11.8 | – | – | – | –
CC(=O)Nc1ccc2nc(NC(=O)COc3ccc(C)cc3)sc2c1 | – | – | – | – | – | –
CC(=O)Nc1ccc2c(c1)C(=O)c1cccc(C(=O)O)c1-2 | · | 14 | · | – | – | ·
CCOC(=O)N1CCN(c2nc(-c3ccco3)cc(C(F)(F)F)n2)CC1 | – | – | 86 | – | – | –
O=C(Nc1cccc(Cl)c1)OCCOCCOC(=O)Nc1cccc(Cl)c1 | · | 36 | · | – | – | ·
Cc1ccc(-c2csc(NC(=S)NC(=O)c3ccco3)n2)cc1 | – | 20 | – | – | – | –
O=C(N/N=C/c1ccc(-c2cccc(C(F)(F)F)c2)o1)c1ccccc1O | – | 20 | 90 | – | – | –
CCCN(C)C1CN(Cc2cn(Cc3ccccc3)nn2)S(=O)(=O)C1 (stereo not given) | · | · | · | – | – | ·
CC(C)(C)S(=O)(=O)N1Cc2cc(CO)cc(CCO)c2[C@@H]1CCO | · | – | · | – | – | ·
COc1cc2c(cc1NC(=O)/C=C/c1ccccc1)oc1ccccc12 | – | 20 | – | – | – | –
COc1ccc(/C=C2\CCCC3C2=NN(C(=O)c2ccco2)C3c2ccc(OC)c(OC)c2)cc1OC (stereo not given) | – | – | – | – | – | –
Cc1[nH]c(=O)sc1C(=O)NCc1ccc([N+](=O)[O-])cc1 | · | · | · | – | – | ·
COc1cccc(NC(=O)CN(C)C(=O)c2ccc(NC(=O)CC3SC(N4CCCCC4)=NC3=O)cc2)c1 (stereo not given) | – | – | · | – | – | –
CCCCc1c(-c2ccccc2OC)ncn1Cc1ccc(Cl)cc1 | · | · | · | – | – | ·
O=C(N/N=C/c1ccc([N+](=O)[O-])o1)c1cc(-c2ccc(-c3ccccc3)cc2)nc2ccccc12 | – | – | – | – | – | –
COc1ccc(NC(=O)c2ccco2)cc1N | – | – | 70.0 | – | – | –
O=S(=O)(Nc1cc(S(=O)(=O)N2CCOCC2)ccc1NCC1CCCO1)c1ccc(F)cc1 (stereo not given) | – | – | · | – | – | –
CCC1=C(OC(=O)c2ccccc2)C(C)(C)C(c2ccccc2)OC1=O (stereo not given) | – | 14 | 93 | – | – | –
O=C(C1CCCN(S(=O)(=O)c2ccc(F)cc2)C1)N1CCOCC1 (stereo not given) | · | 26 | · | – | – | ·
COc1ccc(-c2nc(NC(=O)C3CCN(c4nc5ccccc5o4)CC3)sc2C)cc1 | – | – | 78 | – | – | –
O=C(N/N=C/c1c(O)ccc2ccccc12)c1ccc(CO)nc1 | – | – | · | – | – | –
Cc1ccc2nc(SCC(=O)N/N=C/c3ccco3)cc(C)c2c1 | – | – | – | – | – | –
CN(/N=C/c1ccc(O)cc1O)c1nc(-c2ccccc2)cc(-c2ccccc2)n1 | – | 22 | – | – | – | –
Cc1nc(SCC(=O)Nc2nc3ccccc3s2)c(C#N)c(C)c1C | – | – | 102 | – | – | –
COc1ccccc1/C=C/C=N/NC(=O)c1cc(-c2ccco2)[nH]n1 | – | – | – | – | – | –

Assay outcomes deposited in PubChem BioAssay by several laboratories.
